Calls of active or inactive are those of the source. The rule behind the calls is not given here.
What was measured:
[1] = test system: HaCaT; assay: Activation of mitochondrial cytochrome C oxidase in human HaCaT lysate at 0.87 to 7 uM using equine cardiac cytochrome C substrate by spectrophotometry
Outline: (§1)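 Lysis in HEPES buffer (20 mM HEPES, 0.1% Triton, 1 mM EDTA). Lysates were Bradford-adjusted to 2 mg/mL. v0 was taken without substrate, then 50 μM reduced cytochrome c was added. Loss was read at 550 nm over 90 s. Slopes gave U/μg. Activity was expressed as % of the DMSO 0.1% control; n=3, mean ± SD, paired t test.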

[2] = test system: HaCaT; assay: Activation of mitochondrial cytochrome C oxidase in human HaCaT lysate at 50 uM using equine cardiac cytochrome C substrate by spectrophotometry; outline: as §1
[3] = test system: HaCaT; assay: Induction of mitochondrial biogenesis in human HaCaT cells assessed as mitochondrial 16S rRNA level by qPCR; assay type: functional, cell-based
Outline: (§2)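 HaCaT cells were treated as for the oxidase assay, but for 48 h. Lysis in Tris 10 mM/EDTA 1 mM/NaOAc 0.3 M/SDS 1%, then phenol DNA extraction. SYBR Green qPCR ran 45 cycles at 60 °C with calibration curves from serial DNA dilutions. Mitochondrial 16S or cox2 DNA was quantified relative to nuclear ucp-2 DNA and normalized to untreated cells; biogenesis was taken as a ratio >1. n=3, mean ± SD, paired t test.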

[4] = test system: HaCaT; assay: Induction of mitochondrial biogenesis in human HaCaT cells assessed as ratio of mitochondrial COX2 to UCP2 gene quantity at 1.75 to 7 uM by qPCR; assay type: functional, cell-based; outline: as §2
[5] = test system: HaCaT; assay: Activation of mitochondrial cytochrome C oxidase in human HaCaT lysate at 0.81 uM using equine cardiac cytochrome C substrate by spectrophotometry; outline: as §1
[6] = test system: HaCaT; assay: Activation of mitochondrial cytochrome C oxidase in human HaCaT lysate using equine cardiac cytochrome C substrate by spectrophotometry relative to resveratrol

| Structure (SMILES) | Activity [1] | Activity [2] | Activity [3] | Activity [4] | Activity [5] | fold change (FC) [6] |
| --- | --- | --- | --- | --- | --- | --- |
| O=C(/C=C/c1ccccc1)O[C@@H]1[C@@H](O)[C@H](O[C@@](CC(=O)OCc2ccc(O[C@@H]3O[C@H](CO)[C@@H](O)[C@H](O)[C@H]3O)cc2)(Cc2ccc(O)cc2)C(=O)OCc2ccc(O[C@@H]3O[C@H](CO)[C@@H](O)[C@H](O)[C@H]3O)cc2)O[C@H](CO)[C@H]1O | inactive | – | – | – | – | – |
| Oc1ccc(/C=C/c2cc(O)cc(O)c2)cc1 | – | 138% | – | – | – | – |
| O=C(O)C[C@](O)(Cc1ccc(O)cc1)C(=O)O | – | – | inactive | inactive | Active | 60 |
| O=C(C[C@](O)(Cc1ccc(O)cc1)C(=O)O)OCc1ccc(O[C@@H]2O[C@H](CO)[C@@H](O)[C@H](O)[C@H]2O)cc1 | inactive | – | inactive | inactive | – | – |
| O=C(C[C@](O)(Cc1ccc(O)cc1)C(=O)OCc1ccc(O[C@@H]2O[C@H](CO)[C@@H](O)[C@H](O)[C@H]2O)cc1)OCc1ccc(O[C@@H]2O[C@H](CO)[C@@H](O)[C@H](O)[C@H]2O)cc1 | 158% | – | inactive | inactive | Active | 60 |

Source: ChEMBL document CHEMBL1799945, “Glucosyloxybenzyl eucomate derivatives from Vanda teres stimulate HaCaT cytochrome c oxidase” (J Nat Prod, 2011)
